The text below walks through data of ChEMBL document CHEMBL5136968, “Posttranslational modifications of α-conotoxins: sulfotyrosine and C-terminal amidation stabilise structures and increase acetylcholine receptor binding” (RSC Med Chem, 2021).

Positions of bridges follow the written chain, without caps; N, C: chain ends. Non-standard residues stand in square brackets, D forms with d. Residues, ends and D or L forms follow the SMILES beside them. sY = N[C@@H](Cc1ccc(OS(=O)(=O)O)cc1)C(=O)O

Experiment [1] has as its target Acetylcholine-binding protein (Lymnaea stagnalis, UniProt P58154). The experiment is described as follows: Displacement of [3H]-epibatidine from Lymnaea stagnalis Acetylcholine-binding protein measured after 1 hr by liquid scintillation counter. A digest of the protocol:
(§1)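 Recombinant AChBP expressed in E. coli (IPTG induction, 16 °C), coated onto wells at 1 ng μL−1. Incubated 1 h at 4 °C with [3H]-epibatidine (1 nM final) and increasing peptide in PBS with 0.05% BSA. Unbound ligand washed off; bound radioactivity counted by liquid scintillation. One-site competition fit gives Ki. Triplicate, three independent experiments; pKi as mean with 95% CI.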
A general note: Loss of bound radioactivity is the signal in a displacement assay; it reports binding, not function.

Experiment [2] can be described thus: Displacement of [3H]-epibatidine from Aplysia californica Acetylcholine-binding protein measured after 1 hr by liquid scintillation counter. A digest of the protocol: as §1

Chain of Acetylcholine-binding protein (P58154 whole entry): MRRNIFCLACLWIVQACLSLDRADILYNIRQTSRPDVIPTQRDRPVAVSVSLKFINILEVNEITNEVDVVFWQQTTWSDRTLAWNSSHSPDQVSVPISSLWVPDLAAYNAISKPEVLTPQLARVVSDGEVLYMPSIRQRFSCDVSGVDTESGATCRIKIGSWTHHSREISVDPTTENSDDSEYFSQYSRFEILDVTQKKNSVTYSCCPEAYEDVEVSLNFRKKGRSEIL

Broadly, the Ki is a dissociation constant, usually derived from enzyme kinetics or from competition with a known ligand. Low readings indicate higher affinity, high ones lower affinity. The pKi is the negative decadic logarithm of the Ki, by convention in mol/L. As to `CC(C)C[C@@H]1NC(=O)[C@H](CO)NC(=O)[C@@H]2CSSC[C@@H](C(N)=O)NC(=O)[C@H](Cc3ccc(O)cc3)NC(=O)[C@H](CC(=O)O)NC(=O)[C@@H]3CCCN3C(=O)[C@H](CC(N)=O)NC(=O)[C@H](CC(N)=O)NC(=O)[C@H](C)NC(=O)[C@H](C)NC(=O)[C@H](CSSC[C@H](NC(=O)CN)C(=O)N2)NC(=O)[C@@H]2CCCN2C(=O)[C@@H]2CCCN2C1=O` (H-GCCSLPPCAANNPDYC-NH2; disulfide 2-8, 3-16), in experiment [1], the Ki was 9.12 µM. The same compound returned a pKi in experiment [2] of 8.85.
For `CC(C)C[C@@H]1NC(=O)[C@H](CO)NC(=O)[C@@H]2CSSC[C@@H](C(=O)O)NC(=O)[C@H](Cc3ccc(O)cc3)NC(=O)[C@H](CC(=O)O)NC(=O)[C@@H]3CCCN3C(=O)[C@H](CC(N)=O)NC(=O)[C@H](CC(N)=O)NC(=O)[C@H](C)NC(=O)[C@H](C)NC(=O)[C@H](CSSC[C@H](NC(=O)CN)C(=O)N2)NC(=O)[C@@H]2CCCN2C(=O)[C@@H]2CCCN2C1=O` (H-GCCSLPPCAANNPDYC-OH; disulfide 2-8, 3-16), in that order: > 100 µM and 7.51.
The matching figures for `CC(C)C[C@@H]1NC(=O)[C@H](CO)NC(=O)[C@@H]2CSSC[C@@H](C(N)=O)NC(=O)[C@H](Cc3ccc(OS(=O)(=O)O)cc3)NC(=O)[C@H](CC(=O)O)NC(=O)[C@@H]3CCCN3C(=O)[C@H](CC(N)=O)NC(=O)[C@H](CC(N)=O)NC(=O)[C@H](C)NC(=O)[C@H](C)NC(=O)[C@H](CSSC[C@H](NC(=O)CN)C(=O)N2)NC(=O)[C@@H]2CCCN2C(=O)[C@@H]2CCCN2C1=O` (H-GCCSLPPCAANNPD[sY]C-NH2; disulfide 2-8, 3-16): 3.8 µM and 8.92.
The matching figures for `CC(C)C[C@@H]1NC(=O)[C@H](CO)NC(=O)[C@@H]2CSSC[C@@H](C(=O)O)NC(=O)[C@H](Cc3ccc(OS(=O)(=O)O)cc3)NC(=O)[C@H](CC(=O)O)NC(=O)[C@@H]3CCCN3C(=O)[C@H](CC(N)=O)NC(=O)[C@H](CC(N)=O)NC(=O)[C@H](C)NC(=O)[C@H](C)NC(=O)[C@H](CSSC[C@H](NC(=O)CN)C(=O)N2)NC(=O)[C@@H]2CCCN2C(=O)[C@@H]2CCCN2C1=O` (H-GCCSLPPCAANNPD[sY]C-OH; disulfide 2-8, 3-16): > 100 µM and 8.33.
